ChEMBL document CHEMBL4118152, “Discovery of Potent and Selective Periphery-Restricted Quinazoline Inhibitors of the Cyclic Nucleotide Phosphodiesterase PDE1” (J Med Chem, 2018)

How the values were obtained:
[1] = target: Dual specificity calcium/calmodulin-dependent 3',5'-cyclic nucleotide phosphodiesterase 1C (Homo sapiens, UniProt Q14123); assay: Inhibition of full length recombinant human PDE1C using 3',5'-[3H]cAMP as substrate after 30 mins by scintillation proximity assay
How it was run: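 Human recombinant enzymes; substrate held below 1/3 of Km. IC50 reported as mean ± SEM of at least 3 determinations.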

[2] = species: Homo sapiens; assay: Selectivity ratio of IC50 for full length recombinant human PDE5A1 to IC50 for full length recombinant human PDE1B1
How it was run: (§1)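 IC50s were measured against recombinant PDEs, all human except PDE6A (bovine). Each enzyme was given its appropriate cAMP or cGMP substrate at below 1/3 of its Km. IC50s are the mean of n = 3 or more. The selectivity ratio is the IC50 for the other PDE divided by the IC50 for PDE1B1 or PDE1A.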

[3] = target: 5-hydroxytryptamine receptor 2A (Homo sapiens) (UniProt P28223); assay: Inhibition of human 5-HT2A receptor at 10 uM relative to control
[4] = species: Homo sapiens; assay: Inhibition of human phencyclidine receptor at 10 uM relative to control
[5] = target: Urotensin-2 receptor (Homo sapiens) (UniProt Q9UKP6); assay: Inhibition of human urotensin-2 receptor at 10 uM relative to control
[6] = target: Carbonic anhydrase 2 (Homo sapiens) (UniProt P00918); assay: Inhibition of human carbonic anhydrase 2 using 4-nitrophenyl acetate as substrate at 10 uM after 20 mins by spectrophotometric method relative to control
[7] = target: Melatonin receptor type 1A (Homo sapiens) (UniProt P48039); assay: Inhibition of human MT1A at 10 uM relative to control
[8] = Ratio of drug uptake in cerebrospinal fluid to fraction unbound in plasma in Wistar Hannover rat at 1 mg/kg, sc measured at 2 hrs post dose by LC-MS/MS analysis; type: ADME, organism-based, CSF/Plasma; details: in vivo
[9] = target: High affinity choline transporter 1 (Homo sapiens) (UniProt Q9GZV3); assay: Displacement of [3H]hemicholinium-3 from recombinant human Choline Transporter at 10 uM after 60 mins by scintillation counting analysis relative to control
[10] = target: cAMP and cAMP-inhibited cGMP 3',5'-cyclic phosphodiesterase 10A (Homo sapiens, UniProt Q9Y233); assay: Inhibition of full length recombinant human PDE10A1 using 3',5'-[3H]cAMP as substrate after 30 mins by scintillation proximity assay
How it was run: (§2)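 Enzymes were human except PDE6A, which was bovine. Each was assayed with cAMP or cGMP substrate, as appropriate to the enzyme, at concentrations below 1/3 of Km. IC50 values are mean ± SEM from n = 3 or more.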

[11] = target: Muscarinic acetylcholine receptor M2 (Homo sapiens) (UniProt P08172); assay: Inhibition of human muscarinic M2 receptor at 10 uM relative to control
[12] = species: Homo sapiens; assay: Inhibition of human endothelin receptor at 10 uM relative to control
[13] = target: Angiotensin-converting enzyme (Homo sapiens) (UniProt P12821); assay: Inhibition of human angiotensin converting enzyme at 10 uM relative to control
[14] = species: Homo sapiens; assay: Selectivity ratio of IC50 for full length recombinant human PDE7B to IC50 for full length recombinant human PDE1B1; how it was run: as §1
[15] = target: Vasopressin V2 receptor (Homo sapiens) (UniProt P30518); assay: Inhibition of human Vasopressin 2 receptor at 10 uM relative to control
[16] = target: 5-hydroxytryptamine receptor 6 (Homo sapiens) (UniProt P50406); assay: Inhibition of human 5-HT6 receptor at 10 uM relative to control
[17] = target: Adenosine A2 receptor (Homo sapiens) (UniProt P29275+P29274); assay: Inhibition of human adenosine A2 receptor at 10 uM relative to control; type: protein assay
[18] = target: Beta-3 adrenergic receptor (Homo sapiens) (UniProt P13945); assay: Inhibition of human beta 3 adrenergic receptor at 10 uM relative to control
[19] = species: Homo sapiens; assay: Selectivity ratio of IC50 for full length recombinant human PDE1A to IC50 for full length recombinant human PDE1B1; how it was run: as §1
[20] = species: Homo sapiens; assay: Selectivity ratio of IC50 for full length recombinant human PDE9A1 to IC50 for full length recombinant human PDE1B1; how it was run: as §1
[21] = Drug uptake in Wistar Hannover rat cerebrospinal fluid at 1 mg/kg, sc measured at 0.5 hrs post dose by LC-MS/MS analysis; type: ADME, organism-based; details: read-out: Drug uptake
How it was run: (§3)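 Rats were dosed subcutaneously at 1 mg/kg. CSF, plasma and brain were sampled at 0.5, 1, 2 and 4 h post dose and analysed for drug concentration. Values are means at each time point.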

[22] = target: Adenosine receptor A1 (Homo sapiens) (UniProt P30542); assay: Inhibition of human adenosine A1 receptor at 10 uM relative to control
[23] = target: Glutamate receptor ionotropic, kainate (Rattus norvegicus) (UniProt P22756+Q01812+P42260+P42264+Q63273); assay: Inhibition of rat brain Glutamate receptor, ionotropic kainate assessed as [3H]kainic acid uptake at 10 uM after 60 mins by scintillation counting analysis relative to control
[24] = target: D(3) dopamine receptor (Homo sapiens) (UniProt P35462); assay: Inhibition of human dopamine D3 receptor at 10 uM relative to control
[25] = target: Sodium-dependent dopamine transporter (Homo sapiens) (UniProt Q01959); assay: Inhibition of dopamine transporter (unknown origin) at 10 uM relative to control
[26] = target: Muscarinic acetylcholine receptor M5 (Homo sapiens) (UniProt P08912); assay: Inhibition of human muscarinic M5 receptor at 10 uM relative to control
[27] = target: High affinity cAMP-specific and IBMX-insensitive 3',5'-cyclic phosphodiesterase 8B (Homo sapiens, UniProt O95263); assay: Inhibition of full length recombinant human PDE8B using 3',5'-[3H]cAMP as substrate after 30 mins by scintillation proximity assay; how it was run: as §2
[28] = species: Rattus norvegicus; assay: Displacement of [3H]batrachotoxinin from rat brain Sodium channel site 2 at 10 uM after 60 mins by scintillation counting analysis relative to control
[29] = Drug uptake in Wistar Hannover rat cerebrospinal fluid at 1 mg/kg, sc measured at 2 hrs post dose by LC-MS/MS analysis; type: ADME, organism-based; details: read-out: Drug uptake; how it was run: as §3
[30] = target: Prostaglandin G/H synthase 1 (Homo sapiens) (UniProt P23219); assay: Inhibition of recombinant human Cyclooxygenase 1 using arachidonic acid/ADHP as substrate at 10 uM after 3 mins by Fluorimetric method relative to control
[31] = species: Homo sapiens; assay: Selectivity ratio of IC50 for full length recombinant human PDE2A1 to IC50 for full length recombinant human PDE1B1; how it was run: as §1
[32] = target: Alpha-2B adrenergic receptor (Homo sapiens) (UniProt P18089); assay: Inhibition of human alpha2B receptor at 10 uM relative to control
[33] = target: Motilin receptor (Homo sapiens) (UniProt O43193); assay: Inhibition of human Motilin receptor at 10 uM relative to control
[34] = Ratio of drug uptake in cerebrospinal fluid to fraction unbound in plasma in Wistar Hannover rat at 1 mg/kg, sc measured at 1 hr post dose by LC-MS/MS analysis; type: ADME, organism-based, CSF/Plasma; details: in vivo
[35] = Fraction unbound in Wistar Hannover rat brain at 1 mg/kg, sc measured at 0.5 hrs post dose by LC-MS/MS analysis; type: ADME, organism-based; details: in vivo

Alpha-2B adrenergic receptor (Homo sapiens), sequence (P18089 whole entry): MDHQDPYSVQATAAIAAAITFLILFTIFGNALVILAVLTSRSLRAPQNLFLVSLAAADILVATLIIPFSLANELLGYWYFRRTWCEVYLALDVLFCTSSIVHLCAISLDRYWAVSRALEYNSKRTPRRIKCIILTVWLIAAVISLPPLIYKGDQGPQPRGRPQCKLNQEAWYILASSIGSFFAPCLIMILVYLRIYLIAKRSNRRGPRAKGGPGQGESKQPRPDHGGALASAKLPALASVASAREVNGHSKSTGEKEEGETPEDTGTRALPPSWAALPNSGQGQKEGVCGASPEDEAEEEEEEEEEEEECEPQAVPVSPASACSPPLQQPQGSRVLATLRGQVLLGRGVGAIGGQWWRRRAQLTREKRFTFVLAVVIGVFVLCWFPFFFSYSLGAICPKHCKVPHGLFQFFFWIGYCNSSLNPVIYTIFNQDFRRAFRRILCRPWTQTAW
Urotensin-2 receptor (Homo sapiens), sequence (Q9UKP6 whole entry): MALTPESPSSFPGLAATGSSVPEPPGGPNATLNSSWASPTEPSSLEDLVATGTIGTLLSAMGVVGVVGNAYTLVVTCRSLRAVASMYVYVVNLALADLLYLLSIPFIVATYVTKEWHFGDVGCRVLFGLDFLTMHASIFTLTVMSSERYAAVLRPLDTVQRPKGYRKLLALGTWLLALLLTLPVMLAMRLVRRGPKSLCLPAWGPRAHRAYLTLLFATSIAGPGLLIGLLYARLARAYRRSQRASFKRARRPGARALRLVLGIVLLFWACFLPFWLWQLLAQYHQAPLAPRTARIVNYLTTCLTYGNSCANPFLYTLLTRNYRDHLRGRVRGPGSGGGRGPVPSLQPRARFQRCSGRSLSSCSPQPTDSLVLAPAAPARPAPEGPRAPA
Beta-3 adrenergic receptor (Homo sapiens), sequence (P13945 whole entry, looked up): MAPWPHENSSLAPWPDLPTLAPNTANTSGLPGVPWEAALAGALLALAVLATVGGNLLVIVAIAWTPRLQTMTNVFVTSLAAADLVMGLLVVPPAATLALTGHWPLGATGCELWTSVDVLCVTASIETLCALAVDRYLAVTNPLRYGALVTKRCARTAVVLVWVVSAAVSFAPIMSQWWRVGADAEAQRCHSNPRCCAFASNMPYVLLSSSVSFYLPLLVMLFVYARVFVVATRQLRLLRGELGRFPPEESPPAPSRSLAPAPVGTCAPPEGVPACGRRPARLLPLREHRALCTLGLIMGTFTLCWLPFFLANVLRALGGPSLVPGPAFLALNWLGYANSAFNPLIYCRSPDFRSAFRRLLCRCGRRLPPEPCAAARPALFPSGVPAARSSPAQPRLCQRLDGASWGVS
Prostaglandin G/H synthase 1 (Homo sapiens), sequence (P23219 whole entry): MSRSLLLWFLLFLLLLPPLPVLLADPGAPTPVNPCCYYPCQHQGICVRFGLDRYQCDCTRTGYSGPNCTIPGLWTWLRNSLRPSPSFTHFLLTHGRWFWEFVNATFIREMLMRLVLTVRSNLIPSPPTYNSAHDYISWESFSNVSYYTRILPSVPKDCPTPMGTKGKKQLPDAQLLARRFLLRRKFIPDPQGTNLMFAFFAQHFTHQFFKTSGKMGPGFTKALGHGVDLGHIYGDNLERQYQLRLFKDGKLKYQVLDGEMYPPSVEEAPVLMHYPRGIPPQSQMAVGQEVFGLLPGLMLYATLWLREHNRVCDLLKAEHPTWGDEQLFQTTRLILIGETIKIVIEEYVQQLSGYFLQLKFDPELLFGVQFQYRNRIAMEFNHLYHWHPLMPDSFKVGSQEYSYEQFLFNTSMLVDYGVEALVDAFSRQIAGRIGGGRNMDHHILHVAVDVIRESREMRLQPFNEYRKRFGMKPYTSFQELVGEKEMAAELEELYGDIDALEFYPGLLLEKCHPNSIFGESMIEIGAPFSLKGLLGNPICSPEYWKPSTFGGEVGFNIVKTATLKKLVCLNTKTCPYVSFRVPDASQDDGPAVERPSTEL
Motilin receptor (Homo sapiens), sequence (O43193 whole entry): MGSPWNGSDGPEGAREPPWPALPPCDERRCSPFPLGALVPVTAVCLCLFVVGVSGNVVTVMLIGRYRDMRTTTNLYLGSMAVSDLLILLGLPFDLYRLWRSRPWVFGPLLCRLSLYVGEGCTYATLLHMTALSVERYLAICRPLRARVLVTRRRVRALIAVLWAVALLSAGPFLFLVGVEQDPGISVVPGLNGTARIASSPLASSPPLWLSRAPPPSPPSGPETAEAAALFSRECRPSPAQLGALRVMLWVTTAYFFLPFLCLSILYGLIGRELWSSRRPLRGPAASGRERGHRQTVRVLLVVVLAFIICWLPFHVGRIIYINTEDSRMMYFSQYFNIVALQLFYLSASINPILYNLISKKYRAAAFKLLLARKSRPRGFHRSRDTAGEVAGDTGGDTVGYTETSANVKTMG
cAMP and cAMP-inhibited cGMP 3',5'-cyclic phosphodiesterase 10A, sequence (Q9Y233 whole entry): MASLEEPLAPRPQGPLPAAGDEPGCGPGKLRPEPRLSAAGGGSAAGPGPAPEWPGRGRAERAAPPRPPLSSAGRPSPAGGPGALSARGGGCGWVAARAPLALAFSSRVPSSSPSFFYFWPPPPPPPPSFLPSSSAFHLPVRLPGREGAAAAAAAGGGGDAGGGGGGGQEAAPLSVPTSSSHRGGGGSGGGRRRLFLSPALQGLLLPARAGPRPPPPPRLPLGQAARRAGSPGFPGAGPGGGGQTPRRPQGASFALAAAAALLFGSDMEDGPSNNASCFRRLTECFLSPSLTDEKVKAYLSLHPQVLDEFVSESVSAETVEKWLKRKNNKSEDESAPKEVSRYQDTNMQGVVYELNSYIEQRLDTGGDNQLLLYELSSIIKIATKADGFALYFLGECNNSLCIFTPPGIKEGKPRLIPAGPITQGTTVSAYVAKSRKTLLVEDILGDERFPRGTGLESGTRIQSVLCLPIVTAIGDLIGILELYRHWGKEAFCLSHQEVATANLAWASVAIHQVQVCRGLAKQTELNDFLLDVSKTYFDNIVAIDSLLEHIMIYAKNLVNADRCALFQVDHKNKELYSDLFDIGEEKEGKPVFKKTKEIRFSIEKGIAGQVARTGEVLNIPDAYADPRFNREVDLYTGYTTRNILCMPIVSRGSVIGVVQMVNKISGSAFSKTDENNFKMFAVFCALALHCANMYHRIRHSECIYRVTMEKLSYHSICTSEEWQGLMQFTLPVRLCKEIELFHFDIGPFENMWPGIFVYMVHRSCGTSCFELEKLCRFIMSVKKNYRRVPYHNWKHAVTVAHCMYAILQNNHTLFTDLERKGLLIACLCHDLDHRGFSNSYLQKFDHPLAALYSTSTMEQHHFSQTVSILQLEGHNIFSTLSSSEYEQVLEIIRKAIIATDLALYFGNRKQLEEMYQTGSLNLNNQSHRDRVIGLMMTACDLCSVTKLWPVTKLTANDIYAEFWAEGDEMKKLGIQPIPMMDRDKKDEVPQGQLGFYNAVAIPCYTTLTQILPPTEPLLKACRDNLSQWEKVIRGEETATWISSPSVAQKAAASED
Sodium-dependent dopamine transporter (Homo sapiens), sequence (Q01959 whole entry): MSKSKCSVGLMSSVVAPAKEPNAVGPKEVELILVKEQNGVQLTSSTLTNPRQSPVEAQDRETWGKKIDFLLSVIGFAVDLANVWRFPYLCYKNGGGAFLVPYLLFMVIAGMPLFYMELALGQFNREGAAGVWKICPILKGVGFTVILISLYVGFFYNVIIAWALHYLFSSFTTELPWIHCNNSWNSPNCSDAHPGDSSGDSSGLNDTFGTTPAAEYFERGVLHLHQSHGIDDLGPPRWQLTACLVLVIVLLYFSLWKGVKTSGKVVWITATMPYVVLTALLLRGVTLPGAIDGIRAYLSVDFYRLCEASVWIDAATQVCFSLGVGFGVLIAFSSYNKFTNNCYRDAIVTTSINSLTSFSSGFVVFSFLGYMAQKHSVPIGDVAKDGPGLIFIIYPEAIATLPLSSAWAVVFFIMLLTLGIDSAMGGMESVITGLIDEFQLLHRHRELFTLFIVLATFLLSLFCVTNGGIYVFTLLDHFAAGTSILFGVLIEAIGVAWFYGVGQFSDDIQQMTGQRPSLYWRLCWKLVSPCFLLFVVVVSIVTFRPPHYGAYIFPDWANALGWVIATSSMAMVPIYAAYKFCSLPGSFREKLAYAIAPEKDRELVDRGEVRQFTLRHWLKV
High affinity choline transporter 1 (Homo sapiens), sequence (Q9GZV3 whole entry): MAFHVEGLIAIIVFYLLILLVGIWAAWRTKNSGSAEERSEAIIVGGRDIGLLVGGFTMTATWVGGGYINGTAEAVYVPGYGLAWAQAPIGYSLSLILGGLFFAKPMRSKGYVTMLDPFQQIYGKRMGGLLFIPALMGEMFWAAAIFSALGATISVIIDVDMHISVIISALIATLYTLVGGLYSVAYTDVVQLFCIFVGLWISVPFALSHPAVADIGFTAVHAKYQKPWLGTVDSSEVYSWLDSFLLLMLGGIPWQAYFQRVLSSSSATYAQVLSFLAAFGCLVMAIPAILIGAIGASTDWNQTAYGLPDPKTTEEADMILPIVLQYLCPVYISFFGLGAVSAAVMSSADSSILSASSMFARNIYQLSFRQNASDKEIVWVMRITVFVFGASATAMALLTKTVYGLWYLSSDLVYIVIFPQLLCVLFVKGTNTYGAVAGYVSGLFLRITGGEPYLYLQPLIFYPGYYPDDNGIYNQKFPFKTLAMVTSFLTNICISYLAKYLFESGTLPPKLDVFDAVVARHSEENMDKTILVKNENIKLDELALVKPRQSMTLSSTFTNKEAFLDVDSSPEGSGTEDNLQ
5-hydroxytryptamine receptor 6 (Homo sapiens), sequence (P50406 whole entry): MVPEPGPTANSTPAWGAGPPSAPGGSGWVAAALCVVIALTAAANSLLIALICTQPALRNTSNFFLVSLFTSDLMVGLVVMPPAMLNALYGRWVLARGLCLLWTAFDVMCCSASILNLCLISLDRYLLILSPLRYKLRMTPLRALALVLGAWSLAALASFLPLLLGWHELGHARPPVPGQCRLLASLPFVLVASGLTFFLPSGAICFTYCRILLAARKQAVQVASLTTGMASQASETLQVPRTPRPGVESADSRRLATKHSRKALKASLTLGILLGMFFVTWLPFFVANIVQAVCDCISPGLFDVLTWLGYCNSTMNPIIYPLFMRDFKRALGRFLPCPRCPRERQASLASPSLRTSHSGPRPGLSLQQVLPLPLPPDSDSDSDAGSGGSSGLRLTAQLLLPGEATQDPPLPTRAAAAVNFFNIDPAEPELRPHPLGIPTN

Compound: COc1ccc2c(N[C@@H](C)Cc3cc(C)[nH]n3)ncnc2c1OC
- IC50 [1]: 38 nM
- Ratio IC50 [2]: 5970
- inhibition [3]: < 50%
- inhibition [4]: < 50%
- inhibition [5]: < 50%
- inhibition [6]: < 50%
- inhibition [7]: < 50%
- Ratio [8]: 0.2
- inhibition [9]: < 50%
- IC50 [10]: 409 nM
- inhibition [11]: < 50%
- inhibition [12]: < 50%
- inhibition [13]: < 50%
- Ratio IC50 [14]: 4540
- inhibition [15]: < 50%
- inhibition [16]: < 50%
- inhibition [17]: < 50%
- inhibition [18]: < 50%
- Ratio IC50 [19]: 4.6
- Ratio IC50 [20]: > 22000
- concentration at 0.5 h [21]: 21 nM
- inhibition [22]: < 50%
- inhibition [23]: < 50%
- inhibition [24]: < 50%
- inhibition [25]: < 50%
- inhibition [26]: < 50%
- IC50 [27]: 15500 nM
- inhibition [28]: < 50%
- concentration at 2 h [29]: 8 nM
- inhibition [30]: < 50%
- Ratio IC50 [31]: 5230
- inhibition [32]: < 50%
- inhibition [33]: < 50%
- Ratio [34]: 0.13
- Drug uptake(free) [35]: 6 nM
